Experimental data as given in ChEMBL document CHEMBL1139901, “Synthesis of new plant growth regulator: N-(fatty acid) O-aryloxyacetyl ethanolamine” (Bioorg Med Chem Lett, 2007).

What was measured:
Triticum aestivum = test: Stimulation of coleoptiles growth in common wheat after 18 to 20 hrs; type: functional; parameters: concentration or dose not given beside the values
Summary of the method: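 Wheat coleoptile tips (5 mm) were soaked in distilled water for 1 h to remove endogenous hormone, then cut into 10 segments. Compound in DMF was dried onto 6-cm filter paper and placed in 0.01 mol/L phosphoric acid–citric acid buffer (pH 5) with 2% sucrose, giving 10 mg/L. Ten segments were cultured at 25 °C in the dark for 18–20 h. Length was compared with untreated segments; two replicates.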

Brassica napus = test: Stimulation of hypocotyls elongation in rape after 3 days; type: functional; parameters: concentration or dose not given beside the values
Summary of the method: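 Rape seeds were cultured at 25 °C in the dark. Hypocotyl length was measured after 3 days and compared with seeds treated with distilled water; two replicates.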

Cucumis sativus = test: Stimulation of cytyledon expansion in cucumber after 3 days; type: functional; parameters: concentration or dose not given beside the values
Summary of the method: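 Soaked cucumber seeds were germinated on 0.7% agar for 3 days in the dark at 26 °C, and cotyledons of similar size were selected. Compound in DMF was dried onto 6-cm filter paper, then distilled water was added to give 10 mg/L. Ten cotyledons were cultured per dish under light (300 Lux, 26 °C). Percent increase was taken over the no-regulator control.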

[1] = Solubility in ethyl acetate solution; type: physicochemical
[2] = Solubility in chloroform; type: physicochemical
[3] = Solubility in ethanol; type: physicochemical

Compound | Activity (Triticum aestivum) | Activity (Brassica napus) | Activity (Cucumis sativus) | Solubility [1] | Solubility [2] | Solubility [3]
CCCCCCCCCCCCCC(=O)NCCOC(=O)COc1ccc(Cl)cc1Cl | 8.9% | 68.1% | -0.1% |  |  | 
CCCCCCCCCCCC(=O)NCCO |  |  |  | 0.38 g | 1.76 g | 9.14 g
CCCCCCCCCCCC(=O)NCCOC(=O)COc1ccc(Cl)cc1Cl | 17.9% | 69% | 4% | 11 g | 15.1 g | 10.42 g
O=C(O)COc1ccc(Cl)cc1Cl [2,4-DICHLOROPHENOXYACETIC ACID] | 28.3% | 65.7% | 0.8% |  |  | 
CCCCCCCCCCCC(=O)NCCOC(=O)COc1ccc(Cl)cc1 | 16% | 71.8% | 2.9% |  |  | 
CCCCCCCCCCCCCCCCCC(=O)NCCOC(=O)COc1ccc(Cl)cc1Cl | 7.5% | 73.8% | 0.7% | 3.54 g | 10.22 g | 1.03 g
CCCCCCCCCCCCCCCCCC(=O)NCCOC(=O)COc1ccc(C)cc1 | 3.3% | 38.7% | 9.8% |  |  | 
CCCCCCCCCCCCCCCCCC(=O)NCCOC(=O)COc1cccc(OC)c1 | 5% | -1.4% | -0.1% | 2.67 g | 7.76 g | 1.99 g
CCCCCCCCCCCCCCCCCC(=O)NCCO [N-(2-HYDROXYETHYL)STEARAMIDE] | 2.1% | 35.3% | 6.2% | 0.03 g | 0.16 g | 0.34 g
CCCCCCCCCCCC(=O)NCCOC(=O)COc1ccc(C)cc1 | 4.1% | 54.9% | 5.9% |  |  | 
CCCCCCCCCCCCCCCCCC(=O)NCCOC(=O)COc1ccccc1C | 0.7% | 57% | 5.7% | 8.27 g | 53.97 g | 3.08 g
CCCCCCCCCCCCCCCC(=O)NCCOC(=O)COc1ccc(Cl)cc1Cl | 17% | 67.3% | 3.5% |  |  | 
CCCCCCCCCCCCCCCCCC(=O)NCCOC(=O)COc1ccc(Cl)cc1 | 5% | 71.8% | 6.3% | 1.54 g | 4.37 g | 1.88 g
